Experimental data taken from ChEMBL document CHEMBL2311478, “Macrolactonolides: a novel class of anti-inflammatory compounds” (Bioorg Med Chem, 2013).
≈ marks a conversion by molar mass, not a printed value. Calls of active or inactive are those of the source. No cut-off for these calls is given here.

What was measured:
[1] = Tmax in Balb/c mouse blood at 2 mg/kg, administered intranasally; format: ADME, organism-based; set-up: dose 2 mg/kg; details: whole blood, inhaled or intranasal
How it was run: (§1)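 Male Balb/c mice (21–25 g) dosed intranasally with freshly prepared formulation in 1% DMSO plus 0.125% CMC. Terminal bleeding and lung collection from 5 min to 72 h. K2EDTA blood taken as blood aliquots or spun for plasma. Lung homogenised 1:5 in water. Samples were protein-precipitated with acetonitrile/methanol (2:1) plus roxithromycin internal standard and quantified by LC–MS/MS. LLOQ 0.5 ng/mL (blood/plasma) and 2.5 ng/mL (lung).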

[2] = system: PBMC; test: Antiinflammatory activity in human PBMC assessed as inhibition of LPS-induced IL-6 production after 6 hrs; format: functional, cell-based
How it was run: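 Thawed cryopreserved human PBMCs were preincubated 1 h at 37 °C, 5% CO2, then exposed to test compound for 1 h before LPS, anti-CD3 or PHA stimulation. Supernatants were collected at 6, 24 or 48 h according to each cytokine's peak, and cytokines quantified by Luminex multiplex bead assay. 10-point titration starting at 20 µM, in duplicate, with constant DMSO. Parallel Alamar Blue cytotoxicity check under 48 h PHA.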

[3] = system: Staphylococcus aureus; test: Antibacterial activity against efflux mediated macrolide-resistant Staphylococcus aureus PK1 by broth microdilution method; format: functional
How it was run: (§2)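 MICs by CLSI broth microdilution with double dilutions, except that Streptococcus medium used 5% horse serum in place of lysed blood. Bacteria were pre-grown on Columbia agar with 5% sheep blood (streptococci) or Mueller–Hinton agar (staphylococci).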

[4] = system: Streptococcus pneumoniae; test: Antibacterial activity against constitutive-resistant to macrolide, licosamide and streptogramin Streptococcus pneumoniae 58 Spain by broth microdilution method; format: functional; how it was run: as §2
[5] = system: Rattus norvegicus; test: Antiinflammatory activity against ovalbumin-induced airway allergic Brown-Norway rat model assessed as decrease of neutrophils in bronchoalveolar lavage fluid at 32 mg/kg administered intranasally as dry powder measured on day 29 after ovalbumin challenge; format: functional, organism-based; set-up: dose 32 mg/kg
How it was run: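 Brown-Norway rats sensitised by OVA injection on day 1, boosted on days 14 and 20. Treatment with 32 mg/kg or air control on day 27, followed 1 h later by 60 min OVA inhalation challenge. BAL cells differentiated about 48 h post-challenge (day 29). Comparison was against a sensitised, challenged, untreated group. Mean + SD, n = 10, Dunnett test.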

[6] = system: Escherichia coli; test: Antibacterial activity against Escherichia coli ATCC 25922 by broth microdilution method; format: functional
How it was run: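 CLSI broth microdilution with double dilutions in 96-well plates. For streptococci, 5% horse serum replaced lysed blood in the medium. Inocula were grown on Columbia agar with 5% sheep blood for streptococci, Mueller–Hinton chocolate agar for H. influenzae, and Mueller–Hinton agar for staphylococci. Read-out is MIC in mg/L.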

[7] = Tmax in Balb/c mouse lung at 2 mg/kg, administered intranasally; format: ADME, organism-based; set-up: dose 2 mg/kg; details: inhaled or intranasal; how it was run: as §1
[8] = system: Rattus norvegicus; test: Antiinflammatory activity against ovalbumin-induced airway allergic Brown-Norway rat model assessed as decrease of eosinophil peroxidase activity in bronchoalveolar lavage fluid at 11 mg/kg administered intranasally as dry powder measured on day 29 after ovalbumin challenge; format: functional, Lung; set-up: scale not given: the % may be the effect or the level left
[9] = system: Staphylococcus aureus; test: Antibacterial activity against constitutive-resistant to macrolide, licosamide and streptogramin Staphylococcus aureus PK2 by broth microdilution method; format: functional; how it was run: as §2
[10] = target: T1, Glucocorticoid receptor (Homo sapiens, UniProt P04150); test: Displacement of [3H]-dexamethasone human glucocorticoid receptor alpha expressed in 293 MSR cells after 60 mins by scintillation counting; format: cell-based
T1 sequence (P04150 whole entry): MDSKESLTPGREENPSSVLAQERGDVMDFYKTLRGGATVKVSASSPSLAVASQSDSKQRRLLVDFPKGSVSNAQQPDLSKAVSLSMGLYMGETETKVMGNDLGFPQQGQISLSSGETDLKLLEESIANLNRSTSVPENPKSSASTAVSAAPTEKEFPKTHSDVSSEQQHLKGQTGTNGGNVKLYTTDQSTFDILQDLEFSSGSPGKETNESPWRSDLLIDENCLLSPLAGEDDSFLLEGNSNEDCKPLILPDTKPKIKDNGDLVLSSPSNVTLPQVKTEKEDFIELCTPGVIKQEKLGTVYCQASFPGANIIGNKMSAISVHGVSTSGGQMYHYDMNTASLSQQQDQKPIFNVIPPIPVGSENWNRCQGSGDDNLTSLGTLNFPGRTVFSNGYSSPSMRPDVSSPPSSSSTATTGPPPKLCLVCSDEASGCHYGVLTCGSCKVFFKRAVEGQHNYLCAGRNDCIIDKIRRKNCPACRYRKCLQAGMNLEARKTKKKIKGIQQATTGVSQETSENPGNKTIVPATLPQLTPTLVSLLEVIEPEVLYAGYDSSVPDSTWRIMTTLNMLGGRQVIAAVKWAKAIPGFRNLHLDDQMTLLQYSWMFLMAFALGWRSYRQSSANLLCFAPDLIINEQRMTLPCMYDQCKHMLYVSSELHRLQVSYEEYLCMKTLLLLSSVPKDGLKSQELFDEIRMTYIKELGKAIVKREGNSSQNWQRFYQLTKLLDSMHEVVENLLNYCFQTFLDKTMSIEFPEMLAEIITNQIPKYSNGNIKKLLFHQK

CC[C@H]1OC(=O)[C@H](C)[C@@H](O[C@H]2C[C@@](C)(OC)[C@@H](O)[C@H](C)O2)[C@H](C)[C@@H](O[C@@H]2O[C@H](C)C[C@H](N(C)C)[C@H]2O)[C@](C)(O)C[C@@H](C)CN(CCCNC(=O)[C@H]2[C@H](C)C[C@H]3[C@@H]4CCC5=CC(=O)C=C[C@]5(C)[C@@]4(F)[C@@H](O)C[C@@]32C)[C@H](C)[C@@H](O)[C@]1(C)O
Tmax [1]: 15 min | EC50 [2]: > 20000 nM | MIC [3]: > 64 µg/mL | MIC [4]: 64 µg/mL (≈ 56.3 µM) | Activity [5]: Active | MIC [6]: > 64 µg/mL | Tmax [7]: 4.8 min | Activity [8]: 12% | MIC [9]: > 64 µg/mL | EC50 [10]: 430 nM
